Reference: PubChem BioAssay
Results filed as inconclusive are left out.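 The calls were made as follows, unless noted: active = growth inhibition above 25% in both replicates, a cutoff set 3 SD above the mean; inconclusive = above 25% in only one replicate; inactive = the rest.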

How the values were obtained:
[1] = S. cerevisiae growth inhibition in permissive medium (OD615), pilot counter-assay for S. cerevisiae lifespan shortening project, permissive growth control (AID 705); conditions: OD615, 24 h, at 10 µM, stronger effect = higher value
Outline: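 assay system = Saccharomyces cerevisiae strain carrying genetically modified DeaD replicative-lifespan system | medium = SC raffinose/galactose permissive medium | dosing = 10 µM single dose, 0.25% DMSO | schedule = 24 h compound exposure at 30 °C after 4 h pre-growth | measured by = OD at 615 nm | read-out basis = growth inhibition from lowered OD615 after 24 h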

[2] = S. cerevisiae growth inhibition in restrictive medium, OD615, pilot screen, restrictive growth control, yeast lifespan reduction project (AID 706;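 active = growth inhibition above a set limit, 3 SD over mean compound inhibition, in both replicates, cut at about 43% in these data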;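 also: modified DeaD lifespan yeast strain shifted to restrictive glucose medium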); conditions: OD615, 48 h, at 10 µM, stronger effect = higher value
Outline: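 Buffer or medium: CSMM-D glucose medium. Material: genetically modified Saccharomyces cerevisiae, DeaD replicative lifespan assay strain. Times: 48 h compound exposure at 30 °C. Measured by: optical density at 615 nm.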

[3] = doxorubicin toxicity protection in MRP-1 cells – H69AR cells, CellTiter-Glo, duplicate, MRP-1 activator project, pilot screen (AID 807;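 active = viability increase at or above a cutoff of the median across tested compounds plus 3 SD, cut at about 8.5% in these data, passing the limit was not always enough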;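 also: compound pretreatment 18-22 h then 72 h combined with doxorubicin; 0% = doxorubicin alone and 100% = vehicle without doxorubicin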); conditions: H69AR viability with doxorubicin, CellTiter-Glo luminescence; at 10 µM; stronger effect = higher value
[4] = viability of HCT116 without oncogenic beta-catenin – human colon tumor cells, pilot screen (AID 823;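 active = cell viability at or below a set limit in both duplicate runs, the limit being the all-compound median minus 4 SD, cut at about 23% in these data, passing the limit was not always enough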;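 also: 0% = wells killed by 20 µM Hyamine and 100% = untreated DMSO cell wells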); conditions: HCT116 beta-catenin knockout viability, CellTiter-Glo, 60 h; at 10 µM; stronger effect = lower value
[5] = viability of PTEN-null HCT116 cells – cell-based, HCT116 clonal line, CellTiter-Glo, pilot screen (AID 824;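 active = viability at or below 27.92% in each of two runs, the all-compound median minus 4 SD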;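 also: 0% = 20 µM Hyamine control and 100% = vehicle cell control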); conditions: HCT116 PTEN-deleted viability, 60 h, at 10 µM, stronger effect = lower value
[6] = RAM pathway blockade in budding yeast – dse1pr::URA3 reporter, 5-FOA selection, pilot screen (AID 869;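 active = inhibition over a set limit, the all-compound mean plus 3 SD, in both replicate runs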;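 also: 0% = DMSO wells with no growth and 100% = 10 µM 1-NA-PP1 with full growth; RAM network block rescues cells from 5-FOA so hits raise OD615 growth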); conditions: S. cerevisiae dse1pr::URA3 5-FOA growth, OD615, 2 d; at 10 µM; stronger effect = higher value; strain carries analog-sensitive mutant Cbk1 kinase
[7] = RAM signaling pathway blockade in yeast – S. cerevisiae, Pdr1DBD-CYC8 efflux-inhibited sensitized strain, primary screen (AID 1298;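 active = RAM network inhibition above 8.4% in each of two replicates, 3 SD over the compound average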;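 also: 0% = DMSO untreated cells without growth and 100% = 10 µM 1-NA-PP1 full growth; higher means more yeast growth rescued from 5-FOA killing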); conditions: S. cerevisiae cbk1-as DSE1-URA3 strain, 5-FOA growth OD615, 2 d; at 50 µM; stronger effect = higher value

O=C(COC(=O)c1ccc(S(=O)(=O)N2CCOCC2)cc1)NC1CCCCCC1
inactive: growth inhibition [1] -5.28% | growth inhibition [2] -3.04% | viability increase [3] 0.74% | viability [4] 101% | viability [5] 105% | inhibition [6] 1.42% | RAM network inhibition [7] 3.1%

COC(=O)c1cc2c(s1)-c1ccccc1OC2
inactive: growth inhibition [1] -11.1% | growth inhibition [2] 4.14% | viability increase [3] -4.57% | viability [4] 101% | viability [5] 95.7% | inhibition [6] 1.39% | RAM network inhibition [7] 3.14%

COc1ccc(CCNC(=O)CN2CCOc3ccccc32)cc1OC
inactive: growth inhibition [1] -23.7% | growth inhibition [2] 13.9% | viability increase [3] -6.27% | viability [4] 100% | viability [5] 96.8% | inhibition [6] 0.49% | RAM network inhibition [7] 1.27%

CCN(CC)CCNC(=O)c1cn(CC)c2ccc(S(=O)(=O)N(C)C)cc2c1=O
inactive: growth inhibition [1] 0.365% | growth inhibition [2] 8.34% | viability increase [3] -1.41% | viability [4] 106% | viability [5] 101% | inhibition [6] 2.2% | RAM network inhibition [7] 2.04%

COc1ccc(Cl)cc1C(=O)NCC(C)C
inactive: growth inhibition [1] 6.51% | growth inhibition [2] 8.17% | viability increase [3] -0.38% | viability [4] 95.7% | viability [5] 90.4% | inhibition [6] 2.71% | RAM network inhibition [7] 4.05%

CCOc1ccccc1C1CC(c2ccc(Cl)cc2)Nc2nc(N)nn21 (stereo not given)
inactive: growth inhibition [1] 0.515% | growth inhibition [2] 23% | viability increase [3] 1.4% | viability [4] 66.3% | viability [5] 77.6% | inhibition [6] -0.11% | RAM network inhibition [7] 1.24%

COc1ccc(C2CC(C(F)(F)F)n3ncc(C(=O)O)c3N2)cc1OC (stereo not given)
inactive: growth inhibition [1] -0.77% | growth inhibition [2] -3% | viability increase [3] 0.06% | viability [4] 97.2% | viability [5] 97.9% | inhibition [6] 0.23% | RAM network inhibition [7] -0.41%

CCOC(=O)N1CCC(NC(=O)c2ccc(CS(=O)(=O)c3ccccc3C)o2)CC1
inactive: growth inhibition [1] -9.38% | growth inhibition [2] -19.7% | viability increase [3] -0.86% | viability [4] 106% | viability [5] 98.5% | inhibition [6] -0.185% | RAM network inhibition [7] 7.2%

COc1ccc(-c2nc(C(N)=O)c3[nH]c(=O)n(-c4cccc(C)c4)c3n2)c(OC)c1
inactive: growth inhibition [1] -10.8% | growth inhibition [2] -14.3% | viability increase [3] -5.41% | viability [4] 81.6% | viability [5] 74.3% | inhibition [6] 3.42% | RAM network inhibition [7] 5.6%

CCOc1ccccc1NC(=O)C1CCC(CNc2c(N3CCOCC3)c(=O)c2=O)CC1 (stereo not given)
inactive: growth inhibition [1] 0.95% | growth inhibition [2] -1.83% | viability increase [3] -0.66% | viability [4] 108% | viability [5] 92.7% | inhibition [6] 1.43% | RAM network inhibition [7] 1.18%

COc1ccc(CSc2nnnn2Cc2ccccc2)cc1OC
inactive: growth inhibition [1] 0.115% | growth inhibition [2] 1.64% | viability increase [3] -0.65% | viability [4] 87.3% | viability [5] 84.4% | inhibition [6] 0.785% | RAM network inhibition [7] 1.87%

CSc1nnc(Cn2c(=O)sc3ccccc32)n1-c1ccccc1
inactive: growth inhibition [1] -2.55% | growth inhibition [2] 3.38% | viability increase [3] -0.84% | viability [4] 104% | viability [5] 102% | inhibition [6] 2.03% | RAM network inhibition [7] 2.08%

O=C(c1cc2ccccn2n1)N1CCN(c2ccccn2)CC1
inactive: growth inhibition [1] -2.62% | growth inhibition [2] 7.25% | viability increase [3] 2.16% | viability [4] 103% | viability [5] 106% | inhibition [6] 0.94% | RAM network inhibition [7] 4.4%

CN1CCN(c2cc(=O)n(C3CCCCC3)c(=O)[nH]2)CC1
inactive: growth inhibition [1] -17.5% | growth inhibition [2] -8.34% | viability increase [3] 0.57% | viability [4] 101% | viability [5] 103% | inhibition [6] 1.9% | RAM network inhibition [7] 1.26%

COC(=O)NCC(c1cccnc1)N1CCN(c2ccccc2F)CC1 (stereo not given)
inactive: growth inhibition [1] -5.28% | growth inhibition [2] -1.77% | viability increase [3] -0.18% | viability [4] 95.6% | viability [5] 102% | inhibition [6] 1.66% | RAM network inhibition [7] 1.57%

COc1ccc(C2C(C(=O)Nc3cccc(C)n3)c3ccccc3C(=O)N2C)cc1OC (stereo not given)
inactive: growth inhibition [1] 5.62% | growth inhibition [2] 5.49% | viability increase [3] -1.04% | viability [4] 103% | viability [5] 99.6% | inhibition [6] -0.04% | RAM network inhibition [7] 3.5%

COc1cccc(N2CCN(C(=O)CN(C)S(=O)(=O)c3ccc4c(c3)CCC(=O)N4)CC2)c1
inactive: growth inhibition [1] -2.86% | growth inhibition [2] -13.8% | viability increase [3] -2.87% | viability [4] 87.6% | viability [5] 85.5% | inhibition [6] 0.59% | RAM network inhibition [7] 7.09%

CCOC(=O)Cn1c(=O)oc2cc(S(=O)(=O)Nc3cc(Cl)ccc3OC)ccc21
inactive: growth inhibition [1] -2.69% | growth inhibition [2] -4.88% | viability increase [3] -2.35% | viability [4] 91.9% | viability [5] 89% | inhibition [6] 0.525% | RAM network inhibition [7] 4.96%

O=C(Cn1cc2c(n1)CCCC2)N1CCCc2ccccc21
inactive: growth inhibition [1] 1.09% | growth inhibition [2] 4.04% | viability increase [3] -1.6% | viability [4] 98.6% | viability [5] 100% | inhibition [6] 0.85% | RAM network inhibition [7] 1.48%

O=C(NCCc1ccc(Cl)cc1)c1cnc2n(c1=O)CCS2
inactive: growth inhibition [1] -1.75% | growth inhibition [2] -8.11% | viability increase [3] 3.85% | viability [4] 95% | viability [5] 92.1% | inhibition [6] 0.37% | RAM network inhibition [7] 9.74%

Cc1cc(C)nc(SCCCn2c(=O)[nH]c3ccccc32)n1
inactive: growth inhibition [1] -6.43% | growth inhibition [2] -7.19% | viability increase [3] 1.32% | viability [4] 99.9% | viability [5] 90.5% | inhibition [6] 1.02% | RAM network inhibition [7] 10.9%

COc1ccc(NC(=O)Nc2ccc3c(c2)N(C)C(=O)CS3)cc1OC
inactive: growth inhibition [1] -18.9% | growth inhibition [2] -18.2% | viability increase [3] -4.94% | viability [4] 88% | viability [5] 75.9% | inhibition [6] 2.05% | RAM network inhibition [7] 5.75%

Cc1ccc(S(=O)(=O)N(C)CCCC(=O)Nc2ccncc2)cc1
inactive: growth inhibition [1] -2.16% | growth inhibition [2] -6.8% | viability increase [3] -0.64% | viability [4] 79.4% | viability [5] 79% | inhibition [6] 0.13% | RAM network inhibition [7] 1.94%

Cc1c(C#N)c2ccccc2n1CC(=O)NCCc1c[nH]c2ccccc12
inactive: growth inhibition [1] -12.2% | growth inhibition [2] 5.17% | viability increase [3] -6.08% | viability [4] 52.7% | viability [5] 64.3% | inhibition [6] 3.73% | RAM network inhibition [7] 8.41%

CC(=O)c1ccc(OCC(O)CN2CCN(c3ccccn3)CC2)cc1 (stereo not given)
inactive: growth inhibition [1] 2.13% | growth inhibition [2] 4.88% | viability increase [3] 0.37% | viability [4] 102% | viability [5] 103% | inhibition [6] 1.18% | RAM network inhibition [7] 2.51%

CCOC(=O)c1[nH]c2cc(OC)c(OC)cc2c1NC(=O)c1ccc2c(c1)OCO2
inactive: growth inhibition [1] -7.63% | growth inhibition [2] -10.9% | viability increase [3] -1.41% | viability [4] 102% | viability [5] 101% | inhibition [6] 2.13% | RAM network inhibition [7] 7.33%

COc1ccc(-n2c(=O)c3ccccc3n(CC(=O)NC3CCCC3)c2=O)c(OC)c1
inactive: growth inhibition [1] -4.38% | growth inhibition [2] -22% | viability increase [3] -0.98% | viability [4] 98.2% | viability [5] 96.2% | inhibition [6] 2.04% | RAM network inhibition [7] 3.21%

COc1cc(NC(=O)C2CCCN2C(=O)C2CCC(C)CC2)cc(OC)c1OC (stereo not given)
inactive: growth inhibition [1] -6.57% | growth inhibition [2] -3.52% | viability increase [3] -1.44% | viability [4] 96.3% | viability [5] 93.2% | inhibition [6] 2.65% | RAM network inhibition [7] 1.46%

COC(=O)C1CCN(C(=O)c2ccc(Cl)c(S(=O)(=O)NCc3cccnc3)c2)CC1
inactive: growth inhibition [1] -4.88% | growth inhibition [2] -18.5% | viability increase [3] 0.87% | viability [4] 101% | viability [5] 102% | inhibition [6] 1.32% | RAM network inhibition [7] 2.3%

Cc1ccc(S(=O)(=O)N(C)Cc2nc(-c3ccc(Br)cc3)no2)cc1
inactive: growth inhibition [1] -3.27% | growth inhibition [2] -0.88% | viability increase [3] 0.27% | viability [4] 89.5% | viability [5] 87.8% | inhibition [6] 2.72% | RAM network inhibition [7] 3.02%

c1ccc(Oc2nc(Oc3ccccc3)nc(N3CCOCC3)n2)cc1
inactive: growth inhibition [1] -3.76% | growth inhibition [2] -9.93% | viability increase [3] -2.99% | viability [4] 83.7% | viability [5] 74.1% | inhibition [6] 0.355% | RAM network inhibition [7] 8.11%

O=c1cc(O)c2c(=O)n(-c3ccccc3)c3ccccc3c2o1
inactive: growth inhibition [1] 8.67% | growth inhibition [2] 4.96% | viability increase [3] -4.59% | viability [4] 98.3% | viability [5] 87.1% | inhibition [6] 0.67% | RAM network inhibition [7] 0.42%

O=C(NCc1cccs1)C1CCN(S(=O)(=O)c2cccc3cccnc23)CC1
inactive: growth inhibition [1] -3.73% | growth inhibition [2] -6.17% | viability increase [3] -0.65% | viability [4] 93% | viability [5] 90.7% | inhibition [6] -0.03% | RAM network inhibition [7] 1.45%

COc1ccc(OC)c(CN2C(=O)c3ccccc3C2C(=O)NCc2cccnc2)c1 (stereo not given)
inactive: growth inhibition [1] -6.83% | growth inhibition [2] 2.58% | viability increase [3] 0.05% | viability [4] 106% | viability [5] 97.6% | inhibition [6] 0.155% | RAM network inhibition [7] 4.09%

CCCN1Cc2cccc(C(=O)N3CCN(c4cc(Cl)ccc4C)CC3)c2C1=O
inactive: growth inhibition [1] 1.4% | growth inhibition [2] -10.8% | viability increase [3] -0.17% | viability [4] 70.5% | viability [5] 66.7% | inhibition [6] 0.375% | RAM network inhibition [7] 1.65%
